Only some compounds are listed: those with a hit (about 2.6% of all), similar ones and a draw of the others.
Vif inh = blocks HIV Vif function | HEK293T cells, Vif self-association by quenched fluorescence, imaging, 24 h | inhibition, % at 7.49 µM | 340,000 tested, 0.35% active | AID 602346; in the data active means inhibition above about 50%, passing the limit was not always enough; inconclusive means no clear call, values can overlap the other calls; inactive means below about 31%
MITF act = increases MITF-driven TRPM1 promoter luciferase signal; SK-MEL-5 TRPM1-promoter luciferase, 24 h; % of positive control, neutral wells = 0; activation, % at 12.5 µM; 300,000 tested, 0.75% active;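 active means mean activation of at least 80% with every replicate also reaching 80%; inconclusive means mean reaches 80% but some replicate falls short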;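 further: 0% = neutral control wells and 100% = parthenolide positive control wells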
Wnt bcat act = Wnt/beta-catenin pathway activation; 300,000 tested, 1.2% active; activation, % at 9.35 µM; Wnt/beta-catenin reporter cell assay, activator, plate reader; in the data active means activation above about 30%, passing the limit was not always enough; inconclusive means no clear call, values can overlap the other calls;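 further: 0% = neutral control wells and 100% = positive control wells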
esBAF inh = inhibitors of esBAF chromatin remodeling in mouse ES cells. Bmi1-luciferase knock-in reporter, 24 h; 100% = twice the neutral-well signal. reporter increase, % at 12.5 µM. 350,000 tested, 2% active. AID 602393; in the data active means activation above about 40%; inconclusive means no clear call, values can overlap the other calls;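 further: 0% = median of the plate's neutral control wells and 100% = double that signal; a rise in the Bmi1 reporter signal indicates esBAF inhibition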
Xi reactivation = reactivates the inactive X chromosome in mouse fibroblasts; XiGFP mouse fibroblasts, % GFP-positive cells imaging, 3 d; cells co-treated with 5-aza-dC sensitizer; scaled so ellipticine positive control = 100%; 360,000 tested, 0.055% active; activation, % at 7.58 µM;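 active means mean normalized replicate activation at least 10% and every replicate at or above 10%; inconclusive means only one of the two criteria met; inactive means mean below 10% and not all replicates reach 10%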;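 further: 0% = median of on-plate neutral control wells and 100% = ellipticine 6 µM median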
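material = 68-5-11 XiGFP fibroblast line | medium = DMEM plus 5-aza-dC sensitizer | schedule = 3 days compound exposure | benchmarks = positive control ellipticine, 6 µM final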
* hit, by the source's call; ? = inconclusive; · = no result shown.

SMILES	Vif inh	MITF act	Wnt bcat act	esBAF inh	Xi reactivation
N/C(=N\NC(=O)Nc1ccccc1)c1ccccn1	0.2	·	36.5*	·	-0.1
COc1ccc(/C=C(\CC(=O)O)c2nc3ccccc3o2)cc1	12.1	60.6	5.0	69.4*	0.0
NC(=O)c1ccsc1NC(=O)COC(=O)c1c(F)cccc1Cl	2.2	66.8	21.5	112.4*	-0.1
CCC(=O)N1C[C@@H](C)[C@H](OC)CN(C)C(=O)c2cc(NC(=O)C3CCCCC3)ccc2OC[C@@H]1C	·	·	·	3.9	-0.6
O=C(Nc1ccccc1F)N1CC(=O)N2[C@H](C1)[C@@H](c1ccc(-c3ccc(F)cc3)cc1)[C@@H]2CO	·	·	·	·	0.2
CCCC(=O)Nc1ccc2oc(-c3cncc(Br)c3)nc2c1	15.9	96.8*	-1.0	11.8	0.0
Cc1ccc(C(=O)NC2CCC(C)CC2)s1 (centres undefined)	-4.1	49.8	62.2*	·	0.6
CC(=O)c1ccc(S(=O)(=O)N(Cc2cc3cc4c(cc3[nH]c2=O)OCCO4)CC2CCCO2)cc1 (centres undefined)	24.3	49.5	9.7	45.6*	·
C[C@H](CO)N1C[C@H](C)[C@@H](CN(C)C(=O)c2ccc3c(c2)OCO3)Oc2ncc(/C=C/c3ccccc3)cc2C1=O	·	·	·	6.2	0.8
O=C(COc1ccc(Cl)cc1Cl)NCc1ccncc1	-5.4	0.0	·	-1.5	·
Nc1ccc(N=Nc2ccccc2)cc1[N+](=O)[O-]	9.5	40.9	-3.8	62.2*	0.0
CCOc1ccc(C(=O)/C=C/c2cn(CN3CCN(C)CC3)c3ccccc23)cc1	·	64.0	4.6	26.2	·
C[C@H]1CN([C@@H](C)CO)C(=O)c2cc(/C=C/c3ccccc3)cnc2O[C@@H]1CN(C)C(=O)Cc1cccnc1	·	·	·	2.1	0.1
O=c1oc(-c2ccccc2)nc2ccsc12	2.7	-6.3	·	·	·
CCOC(=O)C(C)On1c(-c2ccc(Cl)cc2)nc2ccc([N+](=O)[O-])cc21 (centres undefined)	4.2	58.4	·	·	·
O=C(OCC(=O)c1ccc[nH]1)c1ccccc1	-0.9	64.1	-1.5	·	0.1
CC(C)OC(=O)c1cccc(NC(=O)c2ccccc2)c1	-5.5	82.9*	?	·	·
N/C(=N\OC(=O)Cc1cccc2ccccc12)c1ccccn1	6.9	79.2	42.2*	·	·
COc1ccc(Cl)cc1C(=O)OCC(=O)NC1CCCC(C)C1C (centres undefined)	19.2	0.5	3.0	·	0.0
O=c1cc(/C=C/c2ccccc2)oc2ccccc12	-2.3	32.1	·	59.0*	·
CN(C(=O)c1ccc2nc(N)sc2c1)c1ccccc1	-1.7	·	-1.8	6.8	0.1
CCCC(=O)Nc1nc2ccc(OC)cc2s1	-10.5	51.0	?	58.3*	0.2
CN(C)C(=O)C[C@@H]1C[C@H]2c3cc(NS(=O)(=O)c4ccc(F)cc4)ccc3O[C@H]2[C@H](CO)O1	·	·	·	1.2	0.2
S=C(NNc1ccnc2cc(Cl)ccc12)Nc1ccc(Cl)cc1Cl	0.8	-65.2	0.4	49.0*	-0.1
O=C(COc1ccccc1Cl)Nc1ccccc1C(=O)N1CCCCC1	-4.6	42.7	-0.5	60.8*	0.3
SMILES	Vif inh	MITF act	Wnt bcat act	esBAF inh	Xi reactivation
CO[C@@H]1CN(C)C(=O)c2ccc(NC(=O)NC(C)C)cc2OC[C@@H](C)N(C(=O)C2CCC2)C[C@H]1C	·	·	·	·	0.4
O=C(Oc1ccccc1N1CCOCC1)c1sccc1Br	-6.8	·	44.7*	2.7	-0.1
CC(=O)N(C)C[C@H]1OCc2ccccc2-c2c(n(C)c3ccccc23)C(=O)N([C@H](C)CO)C[C@H]1C	·	·	·	-1.6	0.2
COc1cccc(NC(=O)N(C)C[C@H]2Oc3ncc(/C=C/c4ccccc4)cc3C(=O)N([C@H](C)CO)C[C@H]2C)c1	·	·	·	-0.2	-1.0
C/C=C/c1cnc2c(c1)C(=O)N([C@@H](C)CO)C[C@H](C)[C@@H](CN(C)C(=O)NCCC)O2	·	·	·	2.1	0.1
C[C@H]1CCCCO[C@@H](CN(C)C(=O)C2CCCCC2)[C@@H](C)CN([C@@H](C)CO)C(=O)c2cc(NS(=O)(=O)c3cn(C)cn3)ccc2O1	·	·	·	1.7	0.1
COc1ccccc1NC(=O)C(C)OC(=O)/C=C/c1ccc2ccccc2n1 (centres undefined)	2.1	48.0	-4.1	·	0.1
CC(=O)c1ccc(NC(=O)c2ccn(C(=O)OCC(C)C)n2)cc1	-8.2	17.6	53.4*	·	-0.1
CCOC(=O)c1ccc2[nH]c3ccccc3c2c1	5.4	47.6	0.0	62.0*	·
CS(=O)(=O)N1N=C(c2ccc(Br)cc2)CC1c1ccc2c(c1)OCO2 (centres undefined)	-3.4	?	·	53.9*	·
Cc1noc(C)c1S(=O)(=O)N(C)C[C@H]1Oc2ccc(NC(=O)C3CCCCC3)cc2CC(=O)N([C@@H](C)CO)C[C@@H]1C	·	·	·	0.6	0.3
Cc1ccc(S(=O)(=O)N(C)C[C@H]2Oc3ccc(NC(=O)CCN4CCOCC4)cc3CC(=O)N([C@@H](C)CO)C[C@H]2C)cc1	·	·	·	-2.1	-0.4
COc1ccc(NC(=O)c2ccc(OCC3CCCO3)cc2)cc1Cl (centres undefined)	-16.0	57.4	21.9	42.3*	0.0
CCCNC(=O)Nc1ccc2c(c1)C(=O)N(C)C[C@@H](OC)[C@@H](C)CN(CCC(F)(F)F)[C@@H](C)CO2	·	·	·	-3.9	0.1
O=C(Nc1ccccc1)Nc1ccc(F)cc1F	7.7	72.2	48.4*	·	0.3
Cc1ccsc1C(=O)OCC(=O)N1C(C)CCCC1C (centres undefined)	-13.1	26.6	10.8	78.9*	-0.6
Cc1ccccc1C(=O)Oc1ccc(-c2csnn2)cc1	-4.0	65.8	1.8	50.6*	0.3
O=C(Nc1sc2c(c1C(=O)O)CCC2)c1cccs1	12.2	-0.6	·	45.8*	·
CCCNC(=O)C[C@H]1CC[C@H]2[C@@H](COC[C@@H](O)CN2C(=O)Nc2ccc3c(c2)OCO3)O1	·	·	·	40.7*	0.2
CC(=O)Nc1nonc1-c1nc2ccccc2n1CCC(C)C	·	7.7	·	·	·
COc1ccc(NC(=O)N(C)C[C@@H]2Oc3ccc(NC(=O)NC4CCCCC4)cc3C(=O)N([C@@H](C)CO)C[C@H]2C)cc1	·	·	·	-3.8	0.3
COc1ccc(-c2ccc(C(=O)NC3CCCCC3)c3occc23)c(C)c1	-9.7	·	0.7	28.2	0.3
O=C(NCCc1ccccc1)c1ccc(Cl)cc1[N+](=O)[O-]	0.8	57.2	8.4	62.2*	0.0
C(/CCc1ccccc1)=N\Nc1nc2ccccc2[nH]1	·	5.4	39.6*	·	0.0
O=C(Nc1ccc(F)cc1)c1cc(-c2ccccc2)no1	22.4	24.3	35.3*	·	-0.1
SMILES	Vif inh	MITF act	Wnt bcat act	esBAF inh	Xi reactivation
O=C(O)CCC(=O)N1CCN(c2nc3ccccc3s2)CC1	1.4	-9.1	7.0	0.0	·
O=C(CNC(=O)c1ccco1)Nc1ccc(Cl)cc1	11.9	41.1	17.1	38.6	0.1
CCCCCc1cc(=O)c2ccccc2o1	-3.4	36.2	1.3	50.2*	0.0
CCCNC(=O)C[C@H]1CC[C@@H]2[C@H](COc3ccc(NC(=O)c4cccs4)cc3C(=O)N2C)O1	·	·	·	0.7	0.5
CCC(=O)N1CC(=O)N2[C@H](CO)[C@H](c3ccc(C#CCc4ccccc4)cc3)[C@H]2C1	·	·	·	·	0.3
NC(=S)NN=C(c1ccc(F)cc1)C1CC1	69.9*	9.8	-3.5	-4.0	0.0
C(=N\Nc1nc2ccccc2[nH]1)/c1ccccc1	-9.0	80.0	0.4	55.0*	0.0

High-throughput results: PubChem, Broad Institute
